The source made the active and inactive calls.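 Rule for the calls: active = at least one off-target enzyme showing weaker fluorescent probe labeling in any proteome panel; inactive = no off-target enzyme affected in any panel.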

This assay concerns Soluble Proteome. Briefly: proteome-wide probe labelling blockade by competitive ABPP – cell lysate, gel-based fluorescence, soluble and membrane fractions, selectivity assay for PAD4 inhibitor project, late-stage follow-up (AID 651628). The following applies: MCF7 proteome, CA-Rh gel-based ABPP, anti-target count, at 50 µM, stronger effect = higher value. In a few lines: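 Buffer or medium: DPBS; System: MCF7 soluble or membrane proteome; Quantity: proteome protein concentration of 1 mg/ml; Also added: CA-Rh probe, 10 µM; Times: compound pre-incubation 1 h, then probe labelling 1 h, both 25 °C; Control set: DMSO-only reference; Signal: SDS-PAGE separation with in-gel fluorescence scanning of labelled bands.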
Consider `COC1=C(I)C(=O)c2nc(C#N)ccc2C1=O`, for which the number of anti-targets is > 5 (active).

On to `COC1=CC(=O)c2nc(C#N)ccc2C1=O`, for which the number of anti-targets is > 5 (active).

On to `NC1=CC(=O)c2cccnc2C1=O`, for which the number of anti-targets is 0 (inactive).

Consider `COC1=C(Br)C(=O)c2nc(-c3ccccn3)ccc2C1=O`, for which the number of anti-targets is > 5 (active).

For `O=C1C=C(Br)C(=O)c2ncccc21`, the number of anti-targets was > 5 (active).

Consider `COC1=C(N)C(=O)c2nc(-c3nc(C(=O)O)c(C)c(-c4ccc(OC)c(OC)c4O)c3N)ccc2C1=O`, for which the number of anti-targets was 0 (inactive).

In the case of `COC(=O)c1cccc(-c2ccc3c(n2)C(=O)C(Br)=CC3=O)n1`, the number of anti-targets is 0 (inactive).

For the compound `NC1=CC(=O)c2ccc(-c3cccc(C(=O)O)n3)nc2C1=O`, the number of anti-targets is 0 (inactive).

On to `COC(=O)c1cccc(-c2ccc3c(n2)C(=O)C(N)=CC3=O)n1`, for which the number of anti-targets was 0 (inactive).

On to `O=C1C(O)=C(O)C(=O)c2ncccc21`, for which the number of anti-targets is 3 (active).

Take `NC1=CC(=O)c2ccc(-c3ccccn3)nc2C1=O`: the number of anti-targets was 0 (inactive).

Take `COC(=O)c1nc(C(=O)OC)c(NC(C)=O)c(-c2ccccc2Br)c1C`: the number of anti-targets was 0 (inactive).

As for `COC1=C(N)C(=O)c2ncccc2C1=O`, the number of anti-targets is 0 (inactive).

For `COC1=C(Br)C(=O)c2ncccc2C1=O`, the number of anti-targets was > 5 (active).

The values are drawn from PubChem BioAssay AID651628 (The Scripps Research Institute Molecular Screening Center, 2012).
